ChEMBL document CHEMBL2396604, “Synthesis and structure activity relationship of tetrahydroisoquinoline-based potentiators of GluN2C and GluN2D containing N-methyl-D-aspartate receptors” (J Med Chem, 2013)

Legend:
[1] = target: Glutamate receptor ionotropic, kainate 1 (Rattus norvegicus) (UniProt P22756); test: Activity at rat recombinant GluK1 receptor expressed in Xenopus oocytes assessed as effect on glutamate-induced response at 3 uM by two-electrode voltage clamp technique relative to control; assay type: cell-based; settings: Oocyte
Outline: (§1)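 Two-electrode voltage clamp of Xenopus oocytes injected with 1–5 ng cRNA and kept in Barth's solution at 15°C for 2–5 days. Oocytes were perfused with 90 mM NaCl, 1.0 KCl, 0.5 BaCl2, 0.005 EDTA, 10 HEPES, pH 7.4, 23°C, and held at -40 mV. Compound was co-applied at 3 µM with agonist from 20 mM DMSO stocks, final DMSO 0.05–0.5%.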

[2] = target: 5-hydroxytryptamine receptor 5A (Homo sapiens) (UniProt P47898); test: Inhibition of serotonin 5-HT5A receptor (unknown origin) at 5 uM by psychoactive drug screening programme assay
[3] = target: Muscarinic acetylcholine receptor M3 (Homo sapiens) (UniProt P20309); test: Inhibition of M3 receptor (unknown origin) at 5 uM by psychoactive drug screening programme assay
Outline: (§2)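 Radioligand binding screen run by PDSP. Displacement of ligand binding was measured with test compound at 5 µM, n=4 per target.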

[4] = target: Muscarinic acetylcholine receptor M1 (Homo sapiens) (UniProt P11229); test: Inhibition of M1 receptor (unknown origin) at 5 uM by psychoactive drug screening programme assay; outline: as §2
[5] = target: Ionotropic glutamate receptor kainate 2/5 (Rattus norvegicus) (UniProt P42260+Q63273); test: Activity at rat recombinant GluK2/GluK5 receptor expressed in Xenopus oocytes assessed as effect on glutamate-induced response at 3 uM by two-electrode voltage clamp technique relative to control; assay type: cell-based; settings: Oocyte; outline: as §1
[6] = target: 5-hydroxytryptamine receptor 1D (Homo sapiens) (UniProt P28221); test: Inhibition of serotonin 5-HT1D receptor (unknown origin) at 5 uM by psychoactive drug screening programme assay; outline: as §2
[7] = target: Sodium-dependent serotonin transporter (Homo sapiens) (UniProt P31645); test: Inhibition of serotonin transporter (unknown origin) at 5 uM by psychoactive drug screening programme assay
Sequence of Sodium-dependent serotonin transporter (Homo sapiens) (P31645 whole entry, looked up): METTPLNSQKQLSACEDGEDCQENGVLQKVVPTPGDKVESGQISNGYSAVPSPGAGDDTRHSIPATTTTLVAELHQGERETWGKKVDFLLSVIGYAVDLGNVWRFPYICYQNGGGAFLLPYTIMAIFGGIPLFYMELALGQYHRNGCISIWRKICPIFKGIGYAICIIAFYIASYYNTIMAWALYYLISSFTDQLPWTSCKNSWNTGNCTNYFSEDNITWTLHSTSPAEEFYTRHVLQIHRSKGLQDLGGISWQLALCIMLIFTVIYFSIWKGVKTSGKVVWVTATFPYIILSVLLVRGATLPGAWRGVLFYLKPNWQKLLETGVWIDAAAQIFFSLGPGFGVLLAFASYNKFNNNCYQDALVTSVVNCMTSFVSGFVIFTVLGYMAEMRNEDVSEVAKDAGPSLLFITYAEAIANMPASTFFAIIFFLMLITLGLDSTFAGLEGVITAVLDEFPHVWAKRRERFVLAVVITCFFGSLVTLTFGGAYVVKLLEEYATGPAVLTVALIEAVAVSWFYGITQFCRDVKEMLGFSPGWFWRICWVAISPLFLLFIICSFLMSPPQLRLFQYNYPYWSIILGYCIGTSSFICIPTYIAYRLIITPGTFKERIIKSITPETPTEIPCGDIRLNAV

[8] = target: Muscarinic acetylcholine receptor M4 (Homo sapiens) (UniProt P08173); test: Inhibition of M4 receptor (unknown origin) at 5 uM by psychoactive drug screening programme assay; outline: as §2
[9] = target: 5-hydroxytryptamine receptor 7 (Homo sapiens) (UniProt P34969); test: Inhibition of serotonin 5-HT7 receptor (unknown origin) at 5 uM by psychoactive drug screening programme assay
Sequence of 5-hydroxytryptamine receptor 7 (Homo sapiens) (P34969 whole entry): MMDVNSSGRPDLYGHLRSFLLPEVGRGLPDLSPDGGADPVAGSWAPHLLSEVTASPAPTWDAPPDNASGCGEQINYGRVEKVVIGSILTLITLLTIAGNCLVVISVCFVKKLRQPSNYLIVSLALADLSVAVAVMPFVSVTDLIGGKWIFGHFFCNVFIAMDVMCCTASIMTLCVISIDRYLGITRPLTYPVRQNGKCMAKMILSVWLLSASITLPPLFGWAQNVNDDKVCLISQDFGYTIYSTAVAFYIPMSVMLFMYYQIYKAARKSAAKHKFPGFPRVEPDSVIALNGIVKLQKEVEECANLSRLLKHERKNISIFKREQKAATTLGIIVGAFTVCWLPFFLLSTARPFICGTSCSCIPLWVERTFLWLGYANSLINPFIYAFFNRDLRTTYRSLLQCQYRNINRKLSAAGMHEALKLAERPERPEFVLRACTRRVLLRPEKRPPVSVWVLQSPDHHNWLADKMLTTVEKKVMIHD

[10] = target: D(3) dopamine receptor (Homo sapiens) (UniProt P35462); test: Inhibition of dopamine D3 receptor (unknown origin) at 5 uM by psychoactive drug screening programme assay; outline: as §2
Sequence of D(3) dopamine receptor (Homo sapiens) (P35462 whole entry): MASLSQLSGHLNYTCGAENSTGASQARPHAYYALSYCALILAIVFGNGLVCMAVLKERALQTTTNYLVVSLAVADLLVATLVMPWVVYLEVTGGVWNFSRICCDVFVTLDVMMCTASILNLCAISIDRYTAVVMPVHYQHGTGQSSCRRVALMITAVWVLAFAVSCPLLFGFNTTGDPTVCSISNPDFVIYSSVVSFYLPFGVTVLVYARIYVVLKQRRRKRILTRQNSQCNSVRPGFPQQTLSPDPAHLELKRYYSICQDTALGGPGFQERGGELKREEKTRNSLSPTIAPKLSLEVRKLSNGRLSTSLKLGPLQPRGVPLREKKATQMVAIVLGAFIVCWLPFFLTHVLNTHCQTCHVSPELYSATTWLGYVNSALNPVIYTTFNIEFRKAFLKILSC

[11] = target: Nicotinic acetylcholine receptor alpha9/alpha10 (Rattus norvegicus) (UniProt P43144+Q9JLB5); test: Activity at rat recombinant alpha9alpha10 nAChR expressed in Xenopus oocytes assessed as effect on acetylcholine-induced response at 3 uM by two-electrode voltage clamp technique relative to control; assay type: cell-based; settings: Oocyte; outline: as §1
[12] = target: Neuronal acetylcholine receptor subunit alpha-7 (Homo sapiens) (UniProt P36544); test: Activity at human recombinant alpha7 nAChR expressed in Xenopus oocytes assessed as effect on acetylcholine-induced activation at 3 uM by two-electrode voltage clamp technique relative to control; assay type: cell-based; settings: Oocyte; outline: as §1
Sequence of Neuronal acetylcholine receptor subunit alpha-7 (Homo sapiens) (P36544 whole entry): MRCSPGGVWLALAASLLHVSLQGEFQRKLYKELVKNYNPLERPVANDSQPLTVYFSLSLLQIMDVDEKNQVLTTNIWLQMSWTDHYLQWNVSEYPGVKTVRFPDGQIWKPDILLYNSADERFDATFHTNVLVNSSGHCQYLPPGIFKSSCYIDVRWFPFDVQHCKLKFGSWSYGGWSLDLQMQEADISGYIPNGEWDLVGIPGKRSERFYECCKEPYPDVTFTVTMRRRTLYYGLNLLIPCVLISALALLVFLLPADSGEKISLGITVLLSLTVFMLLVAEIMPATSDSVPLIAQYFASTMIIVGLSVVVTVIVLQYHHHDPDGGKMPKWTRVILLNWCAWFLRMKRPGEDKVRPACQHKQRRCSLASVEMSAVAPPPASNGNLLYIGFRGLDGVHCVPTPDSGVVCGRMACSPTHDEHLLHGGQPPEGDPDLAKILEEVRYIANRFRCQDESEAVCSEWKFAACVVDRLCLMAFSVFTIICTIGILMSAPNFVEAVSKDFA

[13] = target: Ionotropic glutamate receptor NMDA 1/2D (Rattus norvegicus) (UniProt P35439+Q62645); test: Activity at rat recombinant GluN1/GluN2D receptor expressed in Xenopus oocytes assessesed as effect of glycine/glutamate-induced response at 3 uM by two-electrode voltage clamp technique relative to control; assay type: cell-based; settings: Oocyte; outline: as §1
[14] = target: Alpha-1A adrenergic receptor (Homo sapiens) (UniProt P35348); test: Inhibition of adrenergic alpha1A receptor (unknown origin) at 5 uM by psychoactive drug screening programme assay; outline: as §2
[15] = target: Muscarinic acetylcholine receptor M5 (Homo sapiens) (UniProt P08912); test: Inhibition of M5 receptor (unknown origin) at 5 uM by psychoactive drug screening programme assay; outline: as §2
Sequence of Muscarinic acetylcholine receptor M5 (Homo sapiens) (P08912 whole entry): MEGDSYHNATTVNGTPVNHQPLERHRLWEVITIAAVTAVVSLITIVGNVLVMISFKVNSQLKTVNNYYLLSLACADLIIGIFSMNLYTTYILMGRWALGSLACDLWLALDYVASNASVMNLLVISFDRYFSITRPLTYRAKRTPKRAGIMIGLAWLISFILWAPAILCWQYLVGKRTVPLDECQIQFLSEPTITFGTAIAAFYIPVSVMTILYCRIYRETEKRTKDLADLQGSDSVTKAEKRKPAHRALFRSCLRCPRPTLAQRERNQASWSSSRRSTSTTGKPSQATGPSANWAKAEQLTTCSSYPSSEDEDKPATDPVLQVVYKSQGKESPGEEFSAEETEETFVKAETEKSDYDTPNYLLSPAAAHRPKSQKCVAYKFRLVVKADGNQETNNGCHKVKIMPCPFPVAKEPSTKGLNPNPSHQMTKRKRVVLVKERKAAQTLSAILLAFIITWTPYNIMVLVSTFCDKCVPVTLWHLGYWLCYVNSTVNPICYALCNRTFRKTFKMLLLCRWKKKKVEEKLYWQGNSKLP

[16] = target: Alpha-2A adrenergic receptor (Homo sapiens) (UniProt P08913); test: Inhibition of adrenergic alpha2A receptor (unknown origin) at 5 uM by psychoactive drug screening programme assay; outline: as §2
[17] = target: Sodium-dependent dopamine transporter (Homo sapiens) (UniProt Q01959); test: Inhibition of dopamine transporter (unknown origin) at 5 uM by psychoactive drug screening programme assay; outline: as §2
Homo sapiens = species: Homo sapiens; test: Inhibition of sigma2 receptor (unknown origin) at 5 uM by psychoactive drug screening programme assay
[18] = target: D(2) dopamine receptor (Homo sapiens) (UniProt P14416); test: Inhibition of dopamine D2 receptor (unknown origin) at 5 uM by psychoactive drug screening programme assay; outline: as §2
[19] = target: Glutamate receptor ionotropic, kainate 2 (Rattus norvegicus) (UniProt P42260); test: Activity at rat recombinant GluK2 receptor expressed in Xenopus oocytes assessed as effect on glutamate-induced response at 3 uM by two-electrode voltage clamp technique relative to control; assay type: cell-based; settings: Oocyte; outline: as §1
[20] = target: P2X purinoceptor 2 (Homo sapiens) (UniProt Q9UBL9); test: Activity at human recombinant purinergic P2X2 receptor expressed in Xenopus oocytes assessed as effect on ATP-induced activation at 3 uM by two-electrode voltage clamp technique relative to control; assay type: cell-based; settings: Oocyte; outline: as §1
[21] = target: 5-hydroxytryptamine receptor 2C (Homo sapiens) (UniProt P28335); test: Inhibition of serotonin 5-HT2C receptor (unknown origin) at 5 uM by psychoactive drug screening programme assay; outline: as §2
[22] = target: D(1A) dopamine receptor (Homo sapiens) (UniProt P21728); test: Inhibition of dopamine D1 receptor (unknown origin) at 5 uM by psychoactive drug screening programme assay; outline: as §2
Sequence of D(1A) dopamine receptor (Homo sapiens) (P21728 whole entry): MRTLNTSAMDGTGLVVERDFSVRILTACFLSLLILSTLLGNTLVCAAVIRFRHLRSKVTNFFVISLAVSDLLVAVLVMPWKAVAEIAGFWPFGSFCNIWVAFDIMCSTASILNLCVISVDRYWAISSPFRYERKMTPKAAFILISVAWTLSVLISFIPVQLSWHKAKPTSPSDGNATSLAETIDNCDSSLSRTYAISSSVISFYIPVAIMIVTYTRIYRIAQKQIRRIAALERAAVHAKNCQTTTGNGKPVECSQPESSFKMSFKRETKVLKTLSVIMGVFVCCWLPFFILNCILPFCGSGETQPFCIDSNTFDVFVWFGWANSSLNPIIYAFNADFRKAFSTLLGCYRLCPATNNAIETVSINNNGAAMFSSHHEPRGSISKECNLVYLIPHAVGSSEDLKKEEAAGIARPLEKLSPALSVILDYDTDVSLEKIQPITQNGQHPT

[23] = target: Neuronal acetylcholine receptor; alpha3/beta4 (Homo sapiens) (UniProt P30926+P32297); test: Activity at human recombinant alpha3beta4 nAChR expressed in Xenopus oocytes assessed as effect on acetylcholine-induced activation at 3 uM by two-electrode voltage clamp technique relative to control; assay type: cell-based; settings: Oocyte; outline: as §1
[24] = target: Muscarinic acetylcholine receptor M2 (Homo sapiens) (UniProt P08172); test: Inhibition of M2 receptor (unknown origin) at 5 uM by psychoactive drug screening programme assay; outline: as §2
[25] = target: 5-hydroxytryptamine receptor 1E (Homo sapiens) (UniProt P28566); test: Inhibition of serotonin 5-HT1E receptor (unknown origin) at 5 uM by psychoactive drug screening programme assay; outline: as §2
Sequence of 5-hydroxytryptamine receptor 1E (Homo sapiens) (P28566 whole entry): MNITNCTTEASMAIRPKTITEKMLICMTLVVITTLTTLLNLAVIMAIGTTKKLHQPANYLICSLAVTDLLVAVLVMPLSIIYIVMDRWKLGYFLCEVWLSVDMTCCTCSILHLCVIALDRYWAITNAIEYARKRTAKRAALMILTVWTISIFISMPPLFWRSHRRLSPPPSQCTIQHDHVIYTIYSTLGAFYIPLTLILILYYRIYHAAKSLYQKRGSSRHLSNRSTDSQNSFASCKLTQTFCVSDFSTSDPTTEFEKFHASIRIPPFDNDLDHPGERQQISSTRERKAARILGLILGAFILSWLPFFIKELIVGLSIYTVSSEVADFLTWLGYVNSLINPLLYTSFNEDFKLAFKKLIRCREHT

[26] = target: Delta-type opioid receptor (Homo sapiens) (UniProt P41143); test: Inhibition of delta opioid receptor (unknown origin) at 5 uM by psychoactive drug screening programme assay; outline: as §2
[27] = target: Glycine receptor subunit alpha-1 (Rattus norvegicus) (UniProt P07727); test: Activity at rat recombinant glycine alpha1 receptor expressed in Xenopus oocytes assessed as effect on glycine-induced activation at 3 uM by two-electrode voltage clamp technique relative to control; assay type: cell-based; settings: Oocyte; outline: as §1
Sequence of Glycine receptor subunit alpha-1 (Rattus norvegicus) (P07727 whole entry): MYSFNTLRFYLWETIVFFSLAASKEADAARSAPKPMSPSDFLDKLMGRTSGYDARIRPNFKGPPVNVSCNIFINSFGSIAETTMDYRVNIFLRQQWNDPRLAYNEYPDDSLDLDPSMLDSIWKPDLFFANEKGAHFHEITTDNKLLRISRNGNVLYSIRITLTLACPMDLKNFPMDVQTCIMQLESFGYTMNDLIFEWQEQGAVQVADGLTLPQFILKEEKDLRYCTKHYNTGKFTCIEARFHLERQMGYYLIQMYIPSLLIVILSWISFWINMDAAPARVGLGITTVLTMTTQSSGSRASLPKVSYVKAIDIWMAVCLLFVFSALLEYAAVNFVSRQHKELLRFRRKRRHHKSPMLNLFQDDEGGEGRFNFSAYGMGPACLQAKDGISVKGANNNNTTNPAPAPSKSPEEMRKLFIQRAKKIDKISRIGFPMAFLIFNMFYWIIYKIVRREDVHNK

[28] = target: Alpha-1D adrenergic receptor (Homo sapiens) (UniProt P25100); test: Inhibition of adrenergic alpha1D receptor (unknown origin) at 5 uM by psychoactive drug screening programme assay; outline: as §2
[29] = target: Sodium-dependent noradrenaline transporter (Homo sapiens) (UniProt P23975); test: Inhibition of norepinephrine transporter (unknown origin) at 5 uM by psychoactive drug screening programme assay; outline: as §2
Sequence of Sodium-dependent noradrenaline transporter (Homo sapiens) (P23975 whole entry): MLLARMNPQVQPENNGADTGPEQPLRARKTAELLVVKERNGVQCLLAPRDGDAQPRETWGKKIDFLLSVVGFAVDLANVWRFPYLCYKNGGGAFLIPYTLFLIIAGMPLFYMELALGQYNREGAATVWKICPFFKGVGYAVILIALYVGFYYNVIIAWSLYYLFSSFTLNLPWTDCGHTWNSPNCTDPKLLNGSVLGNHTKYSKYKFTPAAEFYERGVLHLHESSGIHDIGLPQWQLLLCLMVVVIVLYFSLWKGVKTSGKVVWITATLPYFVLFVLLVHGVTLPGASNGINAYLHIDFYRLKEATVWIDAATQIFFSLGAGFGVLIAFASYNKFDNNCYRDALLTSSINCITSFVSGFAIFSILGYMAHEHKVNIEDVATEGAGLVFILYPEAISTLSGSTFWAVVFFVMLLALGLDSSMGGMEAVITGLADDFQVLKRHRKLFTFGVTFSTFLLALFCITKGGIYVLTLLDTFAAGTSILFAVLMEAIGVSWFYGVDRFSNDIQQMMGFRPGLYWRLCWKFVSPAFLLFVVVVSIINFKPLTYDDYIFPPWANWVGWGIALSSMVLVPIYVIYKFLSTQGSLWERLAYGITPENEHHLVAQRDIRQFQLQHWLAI

[30] = target: D(1B) dopamine receptor (Homo sapiens) (UniProt P21918); test: Inhibition of dopamine D5 receptor (unknown origin) at 5 uM by psychoactive drug screening programme assay; outline: as §2
Sequence of D(1B) dopamine receptor (Homo sapiens) (P21918 whole entry): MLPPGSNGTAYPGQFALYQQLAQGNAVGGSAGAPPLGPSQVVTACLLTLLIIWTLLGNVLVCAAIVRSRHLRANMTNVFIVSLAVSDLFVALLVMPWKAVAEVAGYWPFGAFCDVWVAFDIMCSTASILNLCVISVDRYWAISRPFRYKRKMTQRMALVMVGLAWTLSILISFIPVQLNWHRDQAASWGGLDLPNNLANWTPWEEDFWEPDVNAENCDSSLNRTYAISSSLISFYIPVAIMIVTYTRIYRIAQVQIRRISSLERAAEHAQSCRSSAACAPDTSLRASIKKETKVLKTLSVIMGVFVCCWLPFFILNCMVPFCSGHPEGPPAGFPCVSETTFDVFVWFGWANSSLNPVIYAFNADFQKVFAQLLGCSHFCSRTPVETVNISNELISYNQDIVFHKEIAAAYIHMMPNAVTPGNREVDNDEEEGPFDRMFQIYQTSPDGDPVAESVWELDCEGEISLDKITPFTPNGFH

## COc1ccc(OCC2c3ccc(OCc4ccccc4)cc3CCN2C(=O)c2cccc(Br)c2)cc1 (stereo unspecified)
[1]
  Activity: 101%
[2]
  inhibition: < 50%
[3]
  inhibition: < 50%
[4]
  inhibition: < 50%
[5]
  Activity: 103%
[6]
  inhibition: < 50%
[7]
  inhibition: < 50%
[8]
  inhibition: < 50%
[9]
  inhibition: < 50%
[10]
  inhibition: < 50%
[11]
  Activity: 92%
[12]
  Activity: 90%
[13]
  Activity: 213%
[14]
  inhibition: < 50%
[15]
  inhibition: < 50%
[16]
  inhibition: < 50%
[17]
  inhibition: < 50%
Homo sapiens
  inhibition: < 50%
[18]
  inhibition: < 50%
[19]
  Activity: 98%
[20]
  Activity: 94%
[21]
  inhibition: < 50%
[22]
  inhibition: < 50%
[23]
  Activity: 95%
[24]
  inhibition: < 50%
[25]
  inhibition: < 50%
[26]
  inhibition: < 50%
[27]
  Activity: 91%
[28]
  inhibition: < 50%
[29]
  inhibition: < 50%
[30]
  inhibition: < 50%
